Reference: ChEMBL document CHEMBL4257452, “A mini-library system to investigate non-essential residues of lipid-phosphatidylserine (PS) binding peptide-peptoid hybrid PPS1” (Medchemcomm, 2017)
Active and inactive are the calls of the source. No cut-off for these calls is given here. Starred links: 1 amine or outer side, 2 acyl side, 3 side chain; linkers in the order of their positions; H or OH if unused. Positions of bridges follow the written chain, without caps; N, C: chain ends. Non-standard residues stand in square brackets, D forms with d. Residues, ends and D or L forms follow the SMILES beside them. Chains are numbered I, II in the order given. N(3,4-(MeO)2phenethyl)Gly = COc1ccc(CCNCC(=O)O)cc1OC; Gly(N-piperonyl) = O=C(O)CNCc1ccc2c(c1)OCO2; N(4-MeOBn)Gly = COc1ccc(CNCC(=O)O)cc1; X11 = Nc1ccc(CN(CC(=O)[*:2])[*:1])cc1; X3 = CC(c1ccccc1)N(CC(=O)[*:2])[*:1]; N(4-MeBn)Gly = Cc1ccc(CNCC(=O)O)cc1; N(isopentyl)Gly = CC(C)CCNCC(=O)O; Nrpe = C[C@@H](NCC(=O)O)c1ccccc1; Gly(N-propargyl) = C#CCNCC(=O)O; Gly(N-cPent) = O=C(O)CNC1CCCC1; X6 = CCC(C)N(CC(=O)[*:2])[*:1]; Sar = CNCC(=O)O

Test system: HCC4017
Test: Cytotoxicity against human HCC4017 cells assessed as reduction in cell viability at 20 uM after 24 hrs by MTS assay
Assay type: functional, cell-based
Procedure, shortened: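 HCC4017 cells (RPMI, 5% FBS) and HBEC-3KT normal lung cells (KSFM with recombinant human EGF and bovine pituitary extract) were plated at 10 000 cells/well in triplicate and left to adhere overnight. They were exposed to 1 or 20 μM compound for 24 h. MTS reagent was then added for 2 h and absorbance read at 490 nm. Viability is % of untreated control wells.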

| SMILES | Activity |
| --- | --- |
| COc1ccc(CN(CC(=O)NC(CC(C)C)C(=O)NC(CCCCN)C(=O)NC(CCCCN)C(=O)NC(CCSC)C(=O)NCCCCC(NC(=O)C(CCSC)NC(=O)C(CCCCN)NC(=O)C(CCCCN)NC(=O)C(CC(C)C)NC(=O)CN(Cc2ccc(OC)cc2)C(=O)CN(C(=O)CN(Cc2ccc3c(c2)OCO3)C(=O)CNC(C)c2ccccc2)C(C)c2ccccc2)C(N)=O)C(=O)CN(C(=O)CN(Cc2ccc3c(c2)OCO3)C(=O)CNC(C)c2ccccc2)C(C)c2ccccc2)cc1 (stereo not drawn) (I: H-[X3][Gly(N-piperonyl)][X3][N(4-MeOBn)Gly]LKKMK-NH2 / II: H-[X3][Gly(N-piperonyl)][X3][N(4-MeOBn)Gly]LKKM; amide I:9-II:C; configuration not given here) | Active |
| COc1ccc(CN(CC(=O)NC(Cc2ccc(O)cc2)C(=O)NC(CCCCN)C(=O)NC(CCCCN)C(=O)NC(CCSC)C(=O)NCCCCC(NC(=O)C(CCSC)NC(=O)C(CCCCN)NC(=O)C(CCCCN)NC(=O)C(Cc2ccc(O)cc2)NC(=O)CN(Cc2ccc(OC)cc2)C(=O)CN(C(=O)CN(Cc2ccc3c(c2)OCO3)C(=O)CNC(C)c2ccccc2)C(C)c2ccccc2)C(N)=O)C(=O)CN(C(=O)CN(Cc2ccc3c(c2)OCO3)C(=O)CNC(C)c2ccccc2)C(C)c2ccccc2)cc1 (stereo not drawn) (I: H-[X3][Gly(N-piperonyl)][X3][N(4-MeOBn)Gly]YKKMK-NH2 / II: H-[X3][Gly(N-piperonyl)][X3][N(4-MeOBn)Gly]YKKM; amide I:9-II:C; configuration not given here) | Active |
| CCC(C)N(CC(=O)NC(CCCCN)C(=O)NC(CCCCN)C(=O)NC(CCSC)C(=O)NCCCCC(NC(=O)C(CCSC)NC(=O)C(CCCCN)NC(=O)C(CCCCN)NC(=O)CN(C(=O)CN(Cc1ccc(OC)cc1)C(=O)CN(C(=O)CN(Cc1ccc2c(c1)OCO2)C(=O)CNC(C)c1ccccc1)C(C)c1ccccc1)C(C)CC)C(N)=O)C(=O)CN(Cc1ccc(OC)cc1)C(=O)CN(C(=O)CN(Cc1ccc2c(c1)OCO2)C(=O)CNC(C)c1ccccc1)C(C)c1ccccc1 (stereo not drawn) (I: H-[X3][Gly(N-piperonyl)][X3][N(4-MeOBn)Gly][X6]KKMK-NH2 / II: H-[X3][Gly(N-piperonyl)][X3][N(4-MeOBn)Gly][X6]KKM; amide I:9-II:C; configuration not given here) | Active |
| C#CCN(CC(=O)NC(CCCCN)C(=O)NC(CCCCN)C(=O)NC(CCSC)C(=O)NCCCCC(NC(=O)C(CCSC)NC(=O)C(CCCCN)NC(=O)C(CCCCN)NC(=O)CN(CC#C)C(=O)CN(Cc1ccc(OC)cc1)C(=O)CN(C(=O)CN(Cc1ccc2c(c1)OCO2)C(=O)CNC(C)c1ccccc1)C(C)c1ccccc1)C(N)=O)C(=O)CN(Cc1ccc(OC)cc1)C(=O)CN(C(=O)CN(Cc1ccc2c(c1)OCO2)C(=O)CNC(C)c1ccccc1)C(C)c1ccccc1 (stereo not drawn) (I: H-[X3][Gly(N-piperonyl)][X3][N(4-MeOBn)Gly][Gly(N-propargyl)]KKMK-NH2 / II: H-[X3][Gly(N-piperonyl)][X3][N(4-MeOBn)Gly][Gly(N-propargyl)]KKM; amide I:9-II:C; configuration not given here) | Active |
| COc1ccc(CN(CC(=O)N(C)CC(=O)NC(CCCCN)C(=O)NC(CCCCN)C(=O)NC(CCSC)C(=O)NCCCCC(NC(=O)C(CCSC)NC(=O)C(CCCCN)NC(=O)C(CCCCN)NC(=O)CN(C)C(=O)CN(Cc2ccc(OC)cc2)C(=O)CN(C(=O)CN(Cc2ccc3c(c2)OCO3)C(=O)CNC(C)c2ccccc2)C(C)c2ccccc2)C(N)=O)C(=O)CN(C(=O)CN(Cc2ccc3c(c2)OCO3)C(=O)CNC(C)c2ccccc2)C(C)c2ccccc2)cc1 (stereo not drawn) (I: H-[X3][Gly(N-piperonyl)][X3][N(4-MeOBn)Gly][Sar]KKMK-NH2 / II: H-[X3][Gly(N-piperonyl)][X3][N(4-MeOBn)Gly][Sar]KKM; amide I:9-II:C; configuration not given here) | Active |
| COc1ccc(CN(CC(=O)N(CCc2ccc(OC)c(OC)c2)CC(=O)NC(CCCCN)C(=O)NC(CCCCN)C(=O)NC(CCSC)C(=O)NCCCCC(NC(=O)C(CCSC)NC(=O)C(CCCCN)NC(=O)C(CCCCN)NC(=O)CN(CCc2ccc(OC)c(OC)c2)C(=O)CN(Cc2ccc(OC)cc2)C(=O)CN(C(=O)CN(Cc2ccc3c(c2)OCO3)C(=O)CNC(C)c2ccccc2)C(C)c2ccccc2)C(N)=O)C(=O)CN(C(=O)CN(Cc2ccc3c(c2)OCO3)C(=O)CNC(C)c2ccccc2)C(C)c2ccccc2)cc1 (stereo not drawn) (I: H-[X3][Gly(N-piperonyl)][X3][N(4-MeOBn)Gly][N(3,4-(MeO)2phenethyl)Gly]KKMK-NH2 / II: H-[X3][Gly(N-piperonyl)][X3][N(4-MeOBn)Gly][N(3,4-(MeO)2phenethyl)Gly]KKM; amide I:9-II:C; configuration not given here) | Active |
| COc1ccc(CN(CC(=O)NC(CC(=O)O)C(=O)NC(CCCCN)C(=O)NC(CCCCN)C(=O)NC(CCSC)C(=O)NCCCCC(NC(=O)C(CCSC)NC(=O)C(CCCCN)NC(=O)C(CCCCN)NC(=O)C(CC(=O)O)NC(=O)CN(Cc2ccc(OC)cc2)C(=O)CN(C(=O)CN(Cc2ccc3c(c2)OCO3)C(=O)CNC(C)c2ccccc2)C(C)c2ccccc2)C(N)=O)C(=O)CN(C(=O)CN(Cc2ccc3c(c2)OCO3)C(=O)CNC(C)c2ccccc2)C(C)c2ccccc2)cc1 (stereo not drawn) (I: H-[X3][Gly(N-piperonyl)][X3][N(4-MeOBn)Gly]DKKMK-NH2 / II: H-[X3][Gly(N-piperonyl)][X3][N(4-MeOBn)Gly]DKKM; amide I:9-II:C; configuration not given here) | inactive |
| COc1ccc(CN(CC(=O)N(CC(=O)N[C@@H](CCCCN)C(=O)N[C@H](CCCCN)C(=O)N[C@@H](CCSC)C(=O)NCCCC[C@H](NC(=O)[C@H](CCSC)NC(=O)[C@@H](CCCCN)NC(=O)[C@H](CCCCN)NC(=O)CN(Cc2ccc3c(c2)OCO3)C(=O)CN(Cc2ccc(OC)cc2)C(=O)CN(C(=O)CN(Cc2ccc3c(c2)OCO3)C(=O)CN[C@H](C)c2ccccc2)[C@H](C)c2ccccc2)C(N)=O)Cc2ccc3c(c2)OCO3)C(=O)CN(C(=O)CN(Cc2ccc3c(c2)OCO3)C(=O)CN[C@H](C)c2ccccc2)[C@H](C)c2ccccc2)cc1 (I: H-[Nrpe][Gly(N-piperonyl)][Nrpe][N(4-MeOBn)Gly][Gly(N-piperonyl)]K[dK]MK-NH2 / II: H-[Nrpe][Gly(N-piperonyl)][Nrpe][N(4-MeOBn)Gly][Gly(N-piperonyl)]K[dK]M; amide I:9-II:C) | Active |
| COc1ccc(CN(CC(=O)N(CC(=O)NC(CCCCN)C(=O)NC(CCCCN)C(=O)NC(CCSC)C(=O)NCCCCC(NC(=O)C(CCSC)NC(=O)C(CCCCN)NC(=O)C(CCCCN)NC(=O)CN(Cc2ccc(C)cc2)C(=O)CN(Cc2ccc(OC)cc2)C(=O)CN(C(=O)CN(Cc2ccc3c(c2)OCO3)C(=O)CNC(C)c2ccccc2)C(C)c2ccccc2)C(N)=O)Cc2ccc(C)cc2)C(=O)CN(C(=O)CN(Cc2ccc3c(c2)OCO3)C(=O)CNC(C)c2ccccc2)C(C)c2ccccc2)cc1 (stereo not drawn) (I: H-[X3][Gly(N-piperonyl)][X3][N(4-MeOBn)Gly][N(4-MeBn)Gly]KKMK-NH2 / II: H-[X3][Gly(N-piperonyl)][X3][N(4-MeOBn)Gly][N(4-MeBn)Gly]KKM; amide I:9-II:C; configuration not given here) | Active |
| COc1ccc(CN(CC(=O)N(CC(=O)NC(CCCCN)C(=O)NC(CCCCN)C(=O)NC(CCSC)C(=O)NCCCCC(NC(=O)C(CCSC)NC(=O)C(CCCCN)NC(=O)C(CCCCN)NC(=O)CN(Cc2ccc(N)cc2)C(=O)CN(Cc2ccc(OC)cc2)C(=O)CN(C(=O)CN(Cc2ccc3c(c2)OCO3)C(=O)CNC(C)c2ccccc2)C(C)c2ccccc2)C(N)=O)Cc2ccc(N)cc2)C(=O)CN(C(=O)CN(Cc2ccc3c(c2)OCO3)C(=O)CNC(C)c2ccccc2)C(C)c2ccccc2)cc1 (stereo not drawn) (I: H-[X3][Gly(N-piperonyl)][X3][N(4-MeOBn)Gly][X11]KKMK-NH2 / II: H-[X3][Gly(N-piperonyl)][X3][N(4-MeOBn)Gly][X11]KKM; amide I:9-II:C; configuration not given here) | Active |
| COc1ccc(CN(CC(=O)N(CC(=O)NC(CCCCN)C(=O)NC(CCCCN)C(=O)NC(CCSC)C(=O)NCCCCC(NC(=O)C(CCSC)NC(=O)C(CCCCN)NC(=O)C(CCCCN)NC(=O)CN(C(=O)CN(Cc2ccc(OC)cc2)C(=O)CN(C(=O)CN(Cc2ccc3c(c2)OCO3)C(=O)CNC(C)c2ccccc2)C(C)c2ccccc2)C(C)c2ccccc2)C(N)=O)C(C)c2ccccc2)C(=O)CN(C(=O)CN(Cc2ccc3c(c2)OCO3)C(=O)CNC(C)c2ccccc2)C(C)c2ccccc2)cc1 (stereo not drawn) (I: H-[X3][Gly(N-piperonyl)][X3][N(4-MeOBn)Gly][X3]KKMK-NH2 / II: H-[X3][Gly(N-piperonyl)][X3][N(4-MeOBn)Gly][X3]KKM; amide I:9-II:C; configuration not given here) | Active |
| COc1ccc(CN(CC(=O)N(CC(=O)NC(CCCCN)C(=O)NC(CCCCN)C(=O)NC(CCSC)C(=O)NCCCCC(NC(=O)C(CCSC)NC(=O)C(CCCCN)NC(=O)C(CCCCN)NC(=O)CN(C(=O)CN(Cc2ccc(OC)cc2)C(=O)CN(C(=O)CN(Cc2ccc3c(c2)OCO3)C(=O)CNC(C)c2ccccc2)C(C)c2ccccc2)C2CCCC2)C(N)=O)C2CCCC2)C(=O)CN(C(=O)CN(Cc2ccc3c(c2)OCO3)C(=O)CNC(C)c2ccccc2)C(C)c2ccccc2)cc1 (stereo not drawn) (I: H-[X3][Gly(N-piperonyl)][X3][N(4-MeOBn)Gly][Gly(N-cPent)]KKMK-NH2 / II: H-[X3][Gly(N-piperonyl)][X3][N(4-MeOBn)Gly][Gly(N-cPent)]KKM; amide I:9-II:C; configuration not given here) | Active |
| COc1ccc(CN(CC(=O)N(CCC(C)C)CC(=O)NC(CCCCN)C(=O)NC(CCCCN)C(=O)NC(CCSC)C(=O)NCCCCC(NC(=O)C(CCSC)NC(=O)C(CCCCN)NC(=O)C(CCCCN)NC(=O)CN(CCC(C)C)C(=O)CN(Cc2ccc(OC)cc2)C(=O)CN(C(=O)CN(Cc2ccc3c(c2)OCO3)C(=O)CNC(C)c2ccccc2)C(C)c2ccccc2)C(N)=O)C(=O)CN(C(=O)CN(Cc2ccc3c(c2)OCO3)C(=O)CNC(C)c2ccccc2)C(C)c2ccccc2)cc1 (stereo not drawn) (I: H-[X3][Gly(N-piperonyl)][X3][N(4-MeOBn)Gly][N(isopentyl)Gly]KKMK-NH2 / II: H-[X3][Gly(N-piperonyl)][X3][N(4-MeOBn)Gly][N(isopentyl)Gly]KKM; amide I:9-II:C; configuration not given here) | Active |
